# Measured values published in ChEMBL document CHEMBL1139971, “RXR-LXR heterodimer modulators for the potential treatment of dyslipidemia” (Bioorg Med Chem Lett, 2007).
# Activity calls are given as the source filed them. The calls are words filed in the database; no cut-off is given here.
# Experiments:
# [1] = Activity at RXR-LXR heterodimer in human THP1 cells assessed as induction of ABCA1 mRNA; type: cell-based; conditions: THP-1
# Rattus norvegicus [2] = assay: Effect on serum HDL-C level in high cholesterol diet fed Sprague-Dawley rat at 1 mg/kg, po after 8 days relative to control; type: functional
# Procedure, shortened: (§1)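 Male Sprague–Dawley rats were fed a high-cholesterol atherogenic diet ad libitum. After 6 days on the diet, oral dosing began at 0.3, 1, 3 or 10 mg/kg in 15% hydroxypropyl β-cyclodextrin, pH 10, for 8 days total. Serum total cholesterol, HDL-C, LDL-C and triglycerides and plasma Cmax were measured. Groups are compared with vehicle as mean ± SEM by one-way ANOVA with Dunnett's test.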
# Rattus norvegicus [3] = assay: Effect on serum triglyceride level in high cholesterol diet fed Sprague-Dawley rat at 1 mg/kg, po after 8 days relative to control; type: functional; procedure, shortened: as §1
# [4] = target: T1, Retinoic acid receptor RXR-alpha (Homo sapiens, UniProt P19793); assay: (§2) Activity at RXRalpha by GAL4DNA cotransfection assay
# T1 sequence (P19793 whole entry): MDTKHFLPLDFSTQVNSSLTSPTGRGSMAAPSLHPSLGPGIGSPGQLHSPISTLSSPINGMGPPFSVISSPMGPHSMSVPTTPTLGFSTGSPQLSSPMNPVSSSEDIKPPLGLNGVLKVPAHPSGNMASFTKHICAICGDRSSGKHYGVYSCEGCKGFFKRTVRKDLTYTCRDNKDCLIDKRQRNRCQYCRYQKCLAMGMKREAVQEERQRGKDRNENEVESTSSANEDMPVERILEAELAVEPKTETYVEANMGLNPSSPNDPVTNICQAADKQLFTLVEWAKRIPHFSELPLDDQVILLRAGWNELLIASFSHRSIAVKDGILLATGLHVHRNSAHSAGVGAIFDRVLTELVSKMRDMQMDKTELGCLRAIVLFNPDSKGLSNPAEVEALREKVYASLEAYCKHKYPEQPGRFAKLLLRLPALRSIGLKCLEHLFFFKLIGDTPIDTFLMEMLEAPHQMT
# Procedure, shortened: (§3)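 RXRα co-transfection assay using the yeast GAL4 DNA-binding domain fused to the RXRα ligand-binding domain, with a yeast promoter driving luciferase. EC50 is reported, and efficacy is given as % maximal activation versus the reference RXR agonist.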
# [5] = Activity at RXR-PPARgamma heterodimer in primary human preadipocytes assessed as induction of adipocytes fatty acid binding protein by bDNA assay; type: cell-based
# Rattus norvegicus [6] = assay: Effect on serum LDL-C level in high cholesterol diet fed Sprague-Dawley rat at 1 mg/kg, po after 8 days relative to control; type: functional; procedure, shortened: as §1
# Rattus norvegicus [7] = assay: Effect on serum cholesterol level in high cholesterol diet fed Sprague-Dawley rat at 1 mg/kg, po after 8 days relative to control; type: functional; procedure, shortened: as §1
# Homo sapiens [8] = species: Homo sapiens; assay: Activity at RXR-PPARgamma in primary human preadipocytes assessed as induction of adipocytes fatty acid binding protein by bDNA assay relative to rosiglitazone; type: cell-based
# THP-1 = assay: Activation of RXR-LXR heterodimer in human THP1 cells assessed as induction of ABCA1 mRNA relative to 5-((3-(1-ethyl-4,4,6-trimethyl-2-oxo-1,2,3,4-tetrahydroquinolin-7-yl)-4-(trifluoromethoxy)phenyl)methylene)thiazolidine-2,4-dione; type: cell-based; set-up: concentration or dose not given beside the values
# [9] = target: T2, Retinoic acid receptor RXR-alpha (Homo sapiens) (UniProt P19793); assay: Activity at RXRalpha by GAL4DNA cotransfection assay relative to 5-((3-(1-ethyl-4,4,6-trimethyl-2-oxo-1,2,3,4-tetrahydroquinolin-7-yl)-4-(trifluoromethoxy)phenyl)methylene)thiazolidine-2,4-dione; procedure, shortened: as §3
# T2 sequence (whole entry): T1 sequence (P19793 whole entry)
# Homo sapiens [10] = species: Homo sapiens; assay: Activity at RXR-PPARgamma in primary human preadipocytes assessed as induction of adipocytes fatty acid binding protein by bDNA assay relative to 5-((3-(1-ethyl-4,4,6-trimethyl-2-oxo-1,2,3,4-tetrahydroquinolin-7-yl)-4-(trifluoromethoxy)phenyl)methylene)thiazolidine-2,4-dione; type: cell-based
# [11] = Cmax in high cholesterol diet fed Sprague-Dawley rat at 0.3 mg/kg, po; type: ADME, organism-based; set-up: dose 0.3 mg/kg, route oral; conditions: in vivo; procedure, shortened: as §1
# Rattus norvegicus [12] = assay: Effect on serum cholesterol level in high cholesterol diet fed Sprague-Dawley rat at 3 mg/kg, po after 8 days relative to control; type: functional; procedure, shortened: as §1
# Rattus norvegicus [13] = assay: Effect on serum LDL-C level in high cholesterol diet fed Sprague-Dawley rat at 0.3 mg/kg, po after 8 days relative to control; type: functional; procedure, shortened: as §1
# [14] = Cmax in high cholesterol diet fed Sprague-Dawley rat at 10 mg/kg, po; type: ADME, organism-based; set-up: dose 10 mg/kg, route oral; conditions: in vivo; procedure, shortened: as §1
# [15] = Half life in Sprague-Dawley rat at 3 mg/kg; type: ADME, organism-based; set-up: dose 3 mg/kg; conditions: in vivo
# Procedure, shortened: (§4)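 Sprague–Dawley rats dosed at 3 mg/kg in 10% hydroxypropyl β-cyclodextrin (pH 10). Oral bioavailability, Cmax, AUC and terminal half-life were taken from the plasma profile.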
# Mus musculus = species: Mus musculus; assay: Decrease in blood glucose level in db/db mouse after 11 days; type: functional, organism-based
# Procedure, shortened: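 db/db mice, a diabetes model, were treated for 11 days and blood glucose was monitored.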
# Rattus norvegicus [16] = assay: Effect on serum HDL-C level in high cholesterol diet fed Sprague-Dawley rat at 0.3 mg/kg, po after 8 days relative to control; type: functional; procedure, shortened: as §1
# Rattus norvegicus [17] = assay: Effect on serum HDL-C level in high cholesterol diet fed Sprague-Dawley rat at 10 mg/kg, po after 8 days relative to control; type: functional; procedure, shortened: as §1
# Rattus norvegicus [18] = assay: Effect on serum cholesterol level in high cholesterol diet fed Sprague-Dawley rat at 0.3 mg/kg, po after 8 days relative to control; type: functional; procedure, shortened: as §1
# Rattus norvegicus [19] = assay: Effect on serum triglyceride level in high cholesterol diet fed Sprague-Dawley rat at 0.3 mg/kg, po after 8 days relative to control; type: functional; procedure, shortened: as §1
# [20] = Cmax in Sprague-Dawley rat at 3 mg/kg; type: ADME, organism-based; set-up: dose 3 mg/kg; conditions: in vivo; procedure, shortened: as §4
# Rattus norvegicus [21] = assay: Effect on serum LDL-C level in high cholesterol diet fed Sprague-Dawley rat at 10 mg/kg, po after 8 days relative to control; type: functional; procedure, shortened: as §1
# Rattus norvegicus [22] = assay: Effect on serum LDL-C level in high cholesterol diet fed Sprague-Dawley rat at 3 mg/kg, po after 8 days relative to control; type: functional; procedure, shortened: as §1
# [23] = AUC in Sprague-Dawley rat at 3 mg/kg; type: ADME, organism-based; set-up: dose 3 mg/kg; conditions: plasma; procedure, shortened: as §4
# Rattus norvegicus [24] = assay: Effect on serum triglyceride level in high cholesterol diet fed Sprague-Dawley rat at 3 mg/kg, po after 8 days relative to control; type: functional; procedure, shortened: as §1
# Rattus norvegicus [25] = assay: Effect on serum cholesterol level in high cholesterol diet fed Sprague-Dawley rat at 10 mg/kg, po after 8 days relative to control; type: functional; procedure, shortened: as §1
# Rattus norvegicus [26] = assay: Effect on serum HDL-C level in high cholesterol diet fed Sprague-Dawley rat at 3 mg/kg, po after 8 days relative to control; type: functional; procedure, shortened: as §1
# [27] = Oral bioavailability in Sprague-Dawley rat at 3 mg/kg; type: ADME, organism-based; conditions: in vivo; procedure, shortened: as §4
# Rattus norvegicus [28] = assay: Effect on serum triglyceride level in high cholesterol diet fed Sprague-Dawley rat at 10 mg/kg, po after 8 days relative to control; type: functional; procedure, shortened: as §1
# [29] = target: T2, Retinoic acid receptor RXR-alpha (Homo sapiens); assay: as §2; procedure, shortened: as §3
smiles,measurement,setting,value
CCN1C(=O)OC(C)(C)c2cc(C)c(-c3cc(/C=C/C(=O)O)ccc3OC(F)(F)F)cc21,EC50,[1],> 3000 nM
CCN1C(=O)CC(C)(C)c2cc(C)c(-c3ccc(/C=C/C(=O)O)cc3OC(F)(F)F)cc21,EC50,[1],> 3000 nM
CCN1C(=O)CC(C)(C)c2cc(C)c(-c3cc(/C=C4\SC(=O)NC4=O)ccc3OC(F)(F)F)cc21,Activity,Rattus norvegicus [2],41 mg/dL
same,Activity,Rattus norvegicus [3],216 mg/dL
same,EC50,[4],0.9 nM
same,EC50,[5],139 nM
same,Activity,Rattus norvegicus [6],126 mg/dL
same,EC50,[1],180 nM
same,Activity,Rattus norvegicus [7],371 mg/dL
same,Activity,Homo sapiens [8],25%
Cc1cc2c(cc1-c1cc(/C=C/C(=O)O)ccc1OC(F)(F)F)N(C)C(=O)CC2(C)C,Activity,THP-1,56%
same,EC50,[4],24.3 nM
same,EC50,[1],200 nM
Cc1cc2c(cc1-c1cc(/C=C/C(=O)O)ccc1OC(F)(F)F)N(C(C)C)C(=O)CC2(C)C,Activity,THP-1,70%
same,EC50,[1],10 nM
CCN1C(=O)C(C)(C)Oc2cc(C)c(-c3cc(/C=C/C(=O)O)ccc3OC(F)(F)F)cc21,Activity,THP-1,79%
same,EC50,[4],173 nM
same,EC50,[1],39.7 nM
same,Activity,[9],78%
CCn1c(=O)c2c(c3ccc(-c4cc(/C=C/C(=O)O)ccc4OC(F)(F)F)cc31)CCC2,EC50,[4],1600 nM
same,EC50,[1],> 3000 nM
CCN1C(=O)CC(C)(C)c2cc(C)c(-c3cc(/C=C/C(=O)O)ccc3OC)cc21,EC50,[1],975 nM
Cc1cc2c(cc1-c1cc(/C=C/C(=O)O)ccc1OC(F)(F)F)N(CC(F)(F)F)C(=O)CC2(C)C,EC50,[4],1.8 nM
same,EC50,[5],126 nM
same,EC50,[1],> 3000 nM
same,Activity,[9],94%
CCN1C(=O)CC(C)(C)c2cc(C)c(-c3ccc(/C=C/C(=O)O)s3)cc21,EC50,[4],1200 nM
same,EC50,[1],> 3000 nM
CCN1C(=O)CC(C)(C)c2cc(C)c(-c3cc(/C=C/C(=O)O)ccc3OC(F)(F)F)cc21,Activity,THP-1,81%
same,EC50,[4],1.8 nM
same,EC50,[1],3.6 nM
Cc1cc2c(cc1-c1cc(/C=C/C(=O)O)ccc1OCC(F)(F)F)N(C(C)C)C(=O)CC2(C)C,Activity,THP-1,32%
same,EC50,[4],18.3 nM
same,EC50,[5],> 3000 nM
same,EC50,[1],44 nM
same,Activity,[9],64%
same,Activity,Homo sapiens [10],149%
CCCN1C(=O)CC(C)(C)c2cc(C)c(-c3cc(/C=C/C(=O)O)ccc3OC(F)(F)F)cc21,EC50,[4],2.1 nM
same,EC50,[5],131 nM
same,EC50,[1],> 3000 nM
same,Activity,[9],83%
CCN1C(=O)C(C)Oc2cc(C)c(-c3cc(/C=C/C(=O)O)ccc3OC(F)(F)F)cc21 (stereo not drawn),EC50,[1],> 3000 nM
CCN1C(=O)C(C)(C)Oc2cc(C)c(-c3cc(/C(C)=C/C(=O)O)ccc3OC(F)(F)F)cc21,Activity,THP-1,76%
same,EC50,[5],> 3000 nM
same,EC50,[1],163 nM
same,Activity,[9],86%
same,Activity,Homo sapiens [10],240%
CCN1C(=O)CC(C)(C)c2cc(C)c(-c3cc(/C=C/C(=O)O)ccc3OCC(F)(F)F)cc21,Cmax,[11],61 ng/mL
same,Activity,THP-1,60%
same,Activity,Rattus norvegicus [12],302 mg/dL
same,Activity,Rattus norvegicus [13],134 mg/dL
same,Activity,Rattus norvegicus [2],38 mg/dL
same,Cmax,[14],2120 ng/mL
same,half-life,[15],4.6 h
same,Activity,Rattus norvegicus [3],182 mg/dL
same,Activity,Mus musculus,inactive
same,EC50,[4],67.3 nM
same,EC50,[5],> 3000 nM
same,Activity,Rattus norvegicus [16],16 mg/dL
same,Activity,Rattus norvegicus [17],41 mg/dL
same,Activity,Rattus norvegicus [18],382 mg/dL
same,Activity,Rattus norvegicus [19],341 mg/dL
same,Activity,Rattus norvegicus [6],151 mg/dL
same,EC50,[1],296 nM
same,Cmax,[20],844 ng/mL
same,Activity,Rattus norvegicus [7],440 mg/dL
same,Activity,Rattus norvegicus [21],126 mg/dL
same,Activity,[9],76%
same,Activity,Rattus norvegicus [22],102 mg/dL
same,AUC,[23],5520 ng·h/mL
same,Activity,Rattus norvegicus [24],249 mg/dL
same,Activity,Rattus norvegicus [25],349 mg/dL
same,Activity,Rattus norvegicus [26],34 mg/dL
same,bioavailability,[27],51%
same,Activity,Rattus norvegicus [28],175 mg/dL
CCN1C(=O)CC(C)(C)c2cc(C)c(-c3ccc(/C=C/C(=O)O)o3)cc21,EC50,[4],> 10000 nM
same,EC50,[1],> 3000 nM
Cc1cc2c(cc1-c1cc(/C=C/C(=O)O)ccc1OC(F)(F)F)NC(=O)CC2(C)C,Activity,[29],inactive
same,EC50,[1],> 3000 nM
CCN1C(=O)CN(C(C)C)c2cc(C)c(-c3cc(/C=C/C(=O)O)ccc3OC(F)(F)F)cc21,EC50,[1],> 3000 nM
CCn1c(=O)c2c(c3cc(-c4cc(/C=C/C(=O)O)ccc4OC(F)(F)F)ccc31)CCC2,EC50,[4],96.6 nM
same,EC50,[1],> 3000 nM
same,Activity,[9],125%
